This passage reports APD95 and Vmax results from ChEMBL document CHEMBL1123566, “Synthesis and cardiac electrophysiological activity of 2- and 3-[(substituted phenyl)alkyl]quinuclidines. Structure-activity relationships” (1987).

Where “and” joins values, the source holds several entries; their conditions need not be identical. Identical values can stand only once.

The species entered for assay [1] is Canis familiaris. As to the kind of experiment: In vitro electrophysiological activity in canine cardiac Purkinje fibres given as maximum % change for action potential duration at 100 uM concentration. The format is functional, Canis lupus familiaris, Purkinje fiber. A digest of the protocol: (§1)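 Canine cardiac Purkinje fibres, intracellular recording at 1 s basic cycle length, over cumulative concentration ranges. Compound 10 mM stock in deionized water diluted into Tyrode's. Each fibre used once as its own control. Value is the maximum % change from control in APD at 95% repolarization, with the concentration where it occurred; both values given if a biphasic response (>20% reversal) occurred.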

For assay [2], the species on record is Canis familiaris. The assay is described as follows: In vitro electrophysiological evaluation in canine cardiac Purkinje fibres reported as % change for action potential duration at 0.1-100 uM concentration range. The format is functional, Canis lupus familiaris, Purkinje fiber. A digest of the protocol:
(§2)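 Canine cardiac Purkinje fibres, intracellular microelectrode recording, paced at a basic cycle length of 1 s. APD95 and Vmax read simultaneously. Compound: 10 mM stock in deionized water, diluted into Tyrode's solution, tested over the stated concentration range. Each fibre used once as its own control. Result is % change from control, given at 10 µM or as the maximum with its concentration. M = <10% decrease or an increase in Vmax.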

For assay [3], the species on record is Canis familiaris. The assay is described as follows: In vitro electrophysiological activity in canine cardiac Purkinje fibres given as maximum % change for action potential duration at 0.1-100 uM concentration. The format is functional, Canis lupus familiaris, Purkinje fiber. A digest of the protocol: as §1
The species entered for assay [4] is Canis familiaris. The assay is described as follows: In vitro electrophysiological evaluation in canine cardiac Purkinje fibres reported as % change for action potential duration at 1-100 uM concentration range. The format is functional, Canis lupus familiaris, Purkinje fiber. The method in brief: (§3)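 Canine cardiac Purkinje fibers, intracellular recording, paced at a basic cycle length of 1 s. APD95 and Vmax are recorded together across cumulative concentrations. Compound is a 10 mM aqueous stock diluted into Tyrode's solution. Each fiber is used once as its own control. Readouts are percent change from control at 10 μM, and the maximum change with the concentration where it occurred.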

The species entered for assay [5] is Canis familiaris. As to the kind of experiment: In vitro electrophysiological evaluation in canine cardiac Purkinje fibres reported as percent change Vmax concentration range of 1-100 uM. The format is functional. The note with it: Canis lupus familiaris; Purkinje fiber. A digest of the protocol: as §3
For assay [6], the species on record is Canis familiaris. As to the kind of experiment: In vitro electrophysiological evaluation in canine cardiac Purkinje fibres reported as maximum percent change Vmax concentration range of 1-100 uM. The format is functional. The note with it: Canis lupus familiaris; Purkinje fiber. A digest of the protocol:
as §3

For assay [7], the species on record is Canis familiaris. The assay is described as follows: In vitro electrophysiological evaluation in canine cardiac Purkinje fibres reported as percent change Vmax concentration range of 0.1-100 uM. The format is functional. The note with it: Canis lupus familiaris; Purkinje fiber. The method in brief:
as §2

The species entered for assay [8] is Canis familiaris. The assay is described as follows: In vitro electrophysiological activity in canine cardiac Purkinje fibres given as maximum % change for action potential duration at 1 uM concentration. The format is functional, Canis lupus familiaris, Purkinje fiber. The method in brief:
as §1

On to `CCN(CC)CCCCc1ccc(Cl)cc1`, for which the APD95 was -15% in the assay filed under Canis familiaris [1]; 38% and 27% in the assay filed under Canis familiaris [2]; 38% and 27% in the assay filed under Canis familiaris [3]; 21% in the assay filed under Canis familiaris [4]; 25% in the assay listed under Canis familiaris [8]. Moreover, the values for the Vmax in the assay listed under Canis familiaris [5], in the assay filed under Canis familiaris [6] and in the assay filed under Canis familiaris [7] were under 10%, -57% and under 10%, respectively.
